Legend:
MCF7 = assay: Cytotoxicity against ER-positive human MCF7 cells assessed as redution in cell viability incubated for 72 hrs by SRB assay; format: functional, cell-based; details: MCF7, 72 h
How it was run: (§1)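 Breast tumour lines from ATCC, each in its own medium with 10% FBS: SKBR-3 (HER2+) in McCoy's 5A; MCF-7 (ER+) in MEM plus 0.01 mg/mL human recombinant insulin; MDA-MB-231 (triple-negative) in DMEM. Cells were kept at 37°C, 5% CO2, humidified. Compounds were tested on 1x10^4 cells/well by sulforhodamine B assay. IC50 came from a nonlinear fit of log concentration vs normalized response (variable slope).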

SK-BR-3 = assay: Cytotoxicity against HER2-positive human SKBR3 cells assessed as redution in cell viability incubated for 72 hrs by SRB assay; format: functional, cell-based; details: SK-BR-3, 72 h
MDA-MB-231 = assay: Cytotoxicity against triple-negative human MDA-MB-231 cells assessed as redution in cell viability incubated for 72 hrs by SRB assay; format: functional, cell-based; details: MDA-MB-231, 72 h; how it was run: as §1
[1] = Cytotoxicity against human HGF cells assessed as redution in cell viability incubated for 72 hrs by SRB assay; format: cell-based
How it was run: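 Non-tumour human HGF cells were obtained under UFSC ethics approval 021/2009 and kept at 37°C, 5% CO2, humidified, with 10% FBS. Compounds were tested on 1x10^4 cells/well by sulforhodamine B assay. IC50 came from a nonlinear variable-slope fit of log concentration vs normalized response.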

[2] = Selectivity index, ratio of IC50 for human HGF cells to IC50 for SKBR3 cells; format: toxicity; details: HGF cells versus SKBR3 cells, read-out: Ratio IC50
[3] = Selectivity index, ratio of IC50 for human HGF cells to IC50 for MDA-MB-231 cells; format: toxicity; details: HGF cells versus MDA-MB-231 cells, read-out: Ratio IC50
[4] = Selectivity index, ratio of IC50 for human HGF cells to IC50 for MCF7 cells; format: toxicity; details: HGF cells versus MCF7 cells, read-out: Ratio IC50

O=C1C=C(OCc2cn([C@@H]3O[C@H](CO)[C@@H](O)[C@H](O)[C@H]3O)nn2)C(=O)c2ccccc21
IC50 (MCF7): 38.9 µM
IC50 (SK-BR-3): 34.7 µM
IC50 (MDA-MB-231): > 50 µM
IC50 [1]: > 50 µM

CC(=O)OC[C@H]1O[C@@H](n2cc(COC3=CC(=O)c4ccccc4C3=O)nn2)[C@H](OC(C)=O)[C@@H](OC(C)=O)[C@@H]1OC(C)=O
IC50 (MCF7): 3.33 µM
IC50 (SK-BR-3): 0.78 µM
selectivity ratio [2]: 22
IC50 (MDA-MB-231): 14 µM
IC50 [1]: 17.7 µM

O=C1C=C(OCc2cn([C@@H]3O[C@H](CO)[C@H](O)[C@H](O)[C@H]3O)nn2)C(=O)c2ccccc21
IC50 (MCF7): > 50 µM
IC50 (SK-BR-3): > 50 µM
IC50 (MDA-MB-231): > 50 µM
IC50 [1]: > 50 µM

CC(=O)N[C@H]1[C@H](OC2=CC(=O)c3ccccc3C2=O)O[C@H](COC(C)=O)[C@@H](OC(C)=O)[C@@H]1OC(C)=O
IC50 (MCF7): 16.3 µM
IC50 (SK-BR-3): 8.3 µM
IC50 (MDA-MB-231): 27.6 µM
IC50 [1]: > 50 µM

CC(=O)OC[C@H]1O[C@@H](n2cc(COC3=CC(=O)c4ccccc4C3=O)nn2)[C@H](OC(C)=O)[C@@H](OC(C)=O)[C@H]1OC(C)=O
IC50 (MCF7): 4.22 µM
IC50 (SK-BR-3): 1.27 µM
selectivity ratio [2]: 22
IC50 (MDA-MB-231): 16.7 µM
IC50 [1]: 27.6 µM

CC(=O)O[C@H]1[C@H](OC(C)=O)[C@H](OC2=CC(=O)c3ccccc3C2=O)O[C@@H](C)[C@H]1OC(C)=O
IC50 (MCF7): 11 µM
IC50 (SK-BR-3): 9.52 µM
IC50 (MDA-MB-231): 18.2 µM
IC50 [1]: 19.8 µM

CC(=O)O[C@@H]1[C@H](OC(C)=O)[C@H](C)O[C@H](n2cc(COC3=CC(=O)c4ccccc4C3=O)nn2)[C@H]1OC(C)=O
IC50 (MCF7): 9.74 µM
IC50 (SK-BR-3): 3.32 µM
IC50 (MDA-MB-231): 23.4 µM
IC50 [1]: 38.1 µM

CC(=O)OC[C@H]1O[C@H](OC2=CC(=O)c3ccccc3C2=O)[C@H](OC(C)=O)[C@@H](OC(C)=O)[C@H]1OC(C)=O
IC50 (MCF7): 4.58 µM
selectivity ratio [3]: 4
IC50 (SK-BR-3): 2.51 µM
selectivity ratio [4]: 8
IC50 (MDA-MB-231): 9.18 µM
IC50 [1]: 35.7 µM

COc1cccc2c1C(=O)c1c(O)c3c(c(O)c1C2=O)C[C@@](O)(C(=O)CO)C[C@@H]3O[C@H]1C[C@H](N)[C@H](O)[C@H](C)O1 [DOXORUBICIN]
IC50 (MCF7): 0.38 µM
IC50 [1]: > 50 µM

CC(=O)N[C@@H]1[C@@H](O)[C@H](O)[C@@H](CO)O[C@H]1n1cc(COC2=CC(=O)c3ccccc3C2=O)nn1
IC50 (MCF7): > 50 µM
IC50 (SK-BR-3): > 50 µM
IC50 (MDA-MB-231): > 50 µM
IC50 [1]: > 50 µM

C[C@@H]1O[C@H](n2cc(COC3=CC(=O)c4ccccc4C3=O)nn2)[C@@H](O)[C@H](O)[C@@H]1O
IC50 (MCF7): > 50 µM
IC50 (SK-BR-3): > 50 µM
IC50 (MDA-MB-231): > 50 µM
IC50 [1]: > 50 µM

CC(=O)N[C@H]1[C@@H](OC2=CC(=O)c3ccccc3C2=O)O[C@H](COC(C)=O)[C@@H](OC(C)=O)[C@@H]1OC(C)=O
IC50 (MCF7): 6.59 µM
IC50 (SK-BR-3): 3.41 µM
IC50 (MDA-MB-231): 19.8 µM
IC50 [1]: 40.2 µM

CC(=O)OC[C@H]1O[C@@H](OC2=CC(=O)c3ccccc3C2=O)[C@H](OC(C)=O)[C@@H](OC(C)=O)[C@H]1OC(C)=O
IC50 (MCF7): 13.6 µM
IC50 (SK-BR-3): 8.86 µM
IC50 (MDA-MB-231): 13.3 µM
IC50 [1]: 34.6 µM

CC(=O)O[C@H]1[C@H](OC(C)=O)[C@@H](OC2=CC(=O)c3ccccc3C2=O)O[C@@H](C)[C@H]1OC(C)=O
IC50 (MCF7): 5.02 µM
IC50 (SK-BR-3): 2.41 µM
IC50 (MDA-MB-231): 8.65 µM
IC50 [1]: > 50 µM

O=C1C=C(O)C(=O)c2ccccc21 [LAWSONE]
IC50 (MCF7): > 50 µM
IC50 (SK-BR-3): > 50 µM
IC50 (MDA-MB-231): > 50 µM
IC50 [1]: > 50 µM

CC(=O)N[C@@H]1[C@@H](OC(C)=O)[C@H](OC(C)=O)[C@@H](COC(C)=O)O[C@H]1n1cc(COC2=CC(=O)c3ccccc3C2=O)nn1
IC50 (MCF7): 28.9 µM
IC50 (SK-BR-3): 17 µM
IC50 (MDA-MB-231): > 50 µM
IC50 [1]: > 50 µM

CC(=O)OC[C@H]1O[C@H](OC2=CC(=O)c3ccccc3C2=O)[C@H](OC(C)=O)[C@@H](OC(C)=O)[C@@H]1OC(C)=O
IC50 (MCF7): 3.52 µM
IC50 (SK-BR-3): 2.11 µM
IC50 (MDA-MB-231): 8.29 µM
IC50 [1]: 20.2 µM

CC(=O)OC[C@H]1O[C@@H](OC2=CC(=O)c3ccccc3C2=O)[C@H](OC(C)=O)[C@@H](OC(C)=O)[C@@H]1OC(C)=O
IC50 (MCF7): 4.76 µM
IC50 (SK-BR-3): 2.96 µM
IC50 (MDA-MB-231): 12.6 µM
IC50 [1]: 19.1 µM

From ChEMBL document CHEMBL4602630, “Synthesis and cytotoxicity evaluation of glycosidic derivatives of lawsone against breast cancer cell lines” (Bioorg Med Chem Lett, 2020)
